Data as given in ChEMBL document CHEMBL1141613, “Conception of myeloperoxidase inhibitors derived from flufenamic acid by computational docking and structure modification” (Bioorg Med Chem, 2008).

Legend:
[1] = biological target: T1, Myeloperoxidase (Homo sapiens) (UniProt P05164); assay: Inhibition of chlorinating activity of recombinant myeloperoxidase at 0.5 uM by taurine assay
T1 sequence (whole entry): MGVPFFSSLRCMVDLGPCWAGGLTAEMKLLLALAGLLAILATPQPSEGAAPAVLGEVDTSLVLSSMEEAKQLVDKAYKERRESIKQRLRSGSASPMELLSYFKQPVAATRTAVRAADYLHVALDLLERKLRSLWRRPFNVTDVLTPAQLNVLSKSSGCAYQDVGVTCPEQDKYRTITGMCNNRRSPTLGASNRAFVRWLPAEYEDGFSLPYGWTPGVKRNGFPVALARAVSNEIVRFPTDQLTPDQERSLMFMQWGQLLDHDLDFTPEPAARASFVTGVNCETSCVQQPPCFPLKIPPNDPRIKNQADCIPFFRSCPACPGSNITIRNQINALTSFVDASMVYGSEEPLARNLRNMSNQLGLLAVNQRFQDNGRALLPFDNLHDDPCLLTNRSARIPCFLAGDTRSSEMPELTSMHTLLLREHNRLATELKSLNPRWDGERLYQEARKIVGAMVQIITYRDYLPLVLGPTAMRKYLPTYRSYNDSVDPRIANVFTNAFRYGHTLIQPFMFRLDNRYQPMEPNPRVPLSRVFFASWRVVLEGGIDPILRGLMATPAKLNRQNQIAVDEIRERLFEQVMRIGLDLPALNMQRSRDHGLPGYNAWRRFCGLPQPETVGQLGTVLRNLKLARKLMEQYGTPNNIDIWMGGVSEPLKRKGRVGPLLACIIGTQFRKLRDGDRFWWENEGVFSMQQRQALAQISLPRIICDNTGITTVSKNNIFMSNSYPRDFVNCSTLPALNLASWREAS
Summary of the method: (§1)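 Recombinant MPO (~25 nM) in pH 7.4 phosphate (10 mM)/NaCl 300 mM with taurine (15 mM) and compound (0–20 μM) at 37 °C; started with H2O2 (100 μM), stopped after 5 min with catalase. Taurine chloramine measured with TNB. No inhibitor = 0%, no H2O2 = 100%. At least 3 determinations. IC50 from three-parameter sigmoid fit.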

[2] = biological target: T1, Myeloperoxidase (Homo sapiens); assay: Inhibition of chlorinating activity of recombinant myeloperoxidase at 4 uM by taurine assay; summary of the method: as §1
Myeloperoxidase = biological target: T2, Myeloperoxidase (Homo sapiens, UniProt P05164); assay: Inhibition of chlorinating activity of recombinant myeloperoxidase by taurine assay; assay type: single protein format; summary of the method: as §1
T2 sequence (P05164 whole entry): T1 sequence (whole entry)

[3] = biological target: T1, Myeloperoxidase (Homo sapiens); assay: Inhibition of chlorinating activity of recombinant myeloperoxidase at 2 uM by taurine assay; summary of the method: as §1
[4] = Hypochlorous acid scavenging activity at 2 uM by taurine assay; assay type: functional
Summary of the method: (§2)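 No enzyme; HOCl (60 μM) added to pH 7.4 phosphate buffer (10 mM phosphate/300 mM NaCl) with taurine (15 mM) and compound (0.5, 1, 2, 4 μM) at 37 °C. Catalase added after 5 min. Taurine chloramine quantified with 0.45 mM TNB.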

[5] = Hypochlorous acid scavenging activity at 1 uM by taurine assay; assay type: functional; summary of the method: as §2
[6] = Hypochlorous acid scavenging activity at 4 uM by taurine assay; assay type: functional; summary of the method: as §2
[7] = biological target: T1, Myeloperoxidase (Homo sapiens); assay: Inhibition of chlorinating activity of recombinant myeloperoxidase at 1 uM by taurine assay; summary of the method: as §1
[8] = Hypochlorous acid scavenging activity at 0.5 uM by taurine assay; assay type: functional; summary of the method: as §2
[9] = LDL oxidation at 300 uM by ELISA
[10] = LDL oxidation at 15 uM by ELISA
[11] = LDL oxidation at 5 uM by ELISA
[12] = LDL oxidation at 30 uM by ELISA

SMILES	inhibition [1] [%]	inhibition [2] [%]	IC50 (Myeloperoxidase) [µM]	inhibition [3] [%]	Activity [4] [%]	Activity [5] [%]	Activity [6] [%]	inhibition [7] [%]	Activity [8] [%]	level, % of control [9] [%]	level, % of control [10] [%]	level, % of control [11] [%]	level, % of control [12] [%]
O=C(CCCO)Nc1ccc(C(=O)O)c(Nc2cccc(C(F)(F)F)c2)c1	8.5	20	> 100	12.2	-1	0	1	12	0	–	–	–	–
O=C(O)c1cccc(Nc2cccc(C(F)(F)F)c2)c1C(=O)O	–	–	> 100	–	–	–	–	–	–	–	–	–	–
O=C(O)/C=C/C(=O)Nc1ccc(C(=O)O)c(Nc2cccc(C(F)(F)F)c2)c1	0.3	0.3	> 100	0.1	0	-1	2	0.6	-1	–	–	–	–
CC(=O)Nc1ccc(C(=O)O)c(Nc2cccc(C(F)(F)F)c2)c1	12	42	14	33	2	2	1	24	1	29	86	122	61
O=C(O)c1cc(Br)ccc1Nc1cccc(C(F)(F)F)c1	36	79	1.8	65	3	2	4.9	51	3	29	–	–	–
O=C(O)c1cc(F)ccc1Nc1cccc(C(F)(F)F)c1	37	76	1.8	63	1.9	2	3	49	3.3	9	–	–	–
NCCCC(=O)Nc1ccc(C(=O)O)c(Nc2cccc(C(F)(F)F)c2)c1	12	49	5.5	35	2	2	1	21	1	–	–	–	–
O=C(O)c1cc(Cl)ccc1Nc1cccc(C(F)(F)F)c1	29	74	1.6	57	2	0.4	1	42	1	112	–	–	–
Nc1ccc(C(=O)O)c(Nc2cccc(C(F)(F)F)c2)c1	–	–	–	–	2	2	3	–	1	29	70	79	56
O=C(O)c1cc(O)ccc1Nc1cccc(C(F)(F)F)c1	–	–	–	–	2.5	2	2	–	2	53	–	–	–
O=C(O)c1ccccc1Nc1cccc(C(F)(F)F)c1 [FLUFENAMIC ACID]	25	64	1.8	52	1.6	1.1	1.7	40	2	10	82	97	23
O=C(O)c1ccc([N+](=O)[O-])cc1Nc1cccc(C(F)(F)F)c1	29	55	5	43	1	0	2	29	0	16	143	121	135
O=C(Nc1ccc(C(=O)O)c(Nc2cccc(C(F)(F)F)c2)c1)c1ccccc1	11	35	58	25	0	0	2	15	1	–	–	–	–
